Test results taken from ChEMBL document CHEMBL3352444, “Bioactive spirobisnaphthalenes from the endophytic fungus Berkleasmium sp” (J Nat Prod, 2014).
Values after ≈ are worked out from the molar mass of the structure shown.

How the values were obtained:
[1] = tested on: Agrobacterium tumefaciens; assay: Antibacterial activity against Agrobacterium tumefaciens No.8 ATCC 11158 by modified broth dilution method; format: functional
Procedure, shortened: (§1)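 MIC read in 96-well plates by a modified broth dilution test; streptomycin sulfate as positive control.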

[2] = tested on: Pseudomonas; assay: Antibacterial activity against Pseudomonas lachrymans ATCC 11921 by modified broth dilution method; format: functional; procedure, shortened: as §1
[3] = Cytotoxicity against human Bel7402 cells by MTT assay; details: Bel-7402
[4] = tested on: A549; assay: Cytotoxicity against human A549 cells by MTT assay; format: functional, cell-based
[5] = tested on: Xanthomonas vesicatoria; assay: Antibacterial activity against Xanthomonas vesicatoria ATCC 11633 by modified broth dilution method; format: functional; procedure, shortened: as §1
[6] = Cytotoxicity against human BGC823 cells by MTT assay; details: BGC-823
[7] = tested on: Ralstonia solanacearum; assay: Antibacterial activity against Ralstonia solanacearum ATCC 11696 by modified broth dilution method; format: functional
[8] = tested on: A2780; assay: Cytotoxicity against human A2780 cells by MTT assay
[9] = tested on: Bacillus subtilis; assay: Antibacterial activity against Bacillus subtilis ATCC 11562 by modified broth dilution method; format: functional; procedure, shortened: as §1
[10] = Cytotoxicity against human HCT8 cells by MTT assay; details: HCT-8
[11] = tested on: Pyricularia oryzae; assay: Antifungal activity against Magnaporthe oryzae assessed as inhibition of spore germination incubated for 8 hrs; format: functional, organism-based
[12] = tested on: Staphylococcus haemolyticus; assay: Antibacterial activity against Staphylococcus haemolyticus ATCC 29970 by modified broth dilution method; format: functional; procedure, shortened: as §1

Row | Compound | MIC [1] [µg/mL] | MIC [2] [µg/mL] | IC50 [3] [µM] | IC50 [4] [µM] | MIC [5] [µg/mL] | IC50 [6] [µM] | MIC [7] [µg/mL] | IC50 [8] [µM] | MIC [9] [µg/mL] | IC50 [10] [µM] | IC50 [11] [µg/mL] | MIC [12] [µg/mL]
1 | Oc1ccc(O)c2c1C=C[C@@H](O)C21Oc2cccc3cccc(c23)O1 | 37.5 (≈ 112 µM) | 25 (≈ 74.8 µM) | > 10 | > 10 | 37.5 (≈ 112 µM) | > 10 | 37.5 (≈ 112 µM) | > 10 | 50 (≈ 150 µM) | > 10 | 35.9 (≈ 107 µM) | 37.5 (≈ 112 µM)
2 | CO[C@@H]1CC(=O)[C@]23O[C@]2([C@@H](O)[C@H]2O[C@H]2C32Oc3cccc4cccc(c34)O2)[C@H]1O | 50 (≈ 126 µM) | 37.5 (≈ 94.1 µM) | 6.4 | 8.7 | 37.5 (≈ 94.1 µM) | > 10 | 37.5 (≈ 94.1 µM) | > 10 | 37.5 (≈ 94.1 µM) | > 10 | > 200 | 50 (≈ 126 µM)
3 | Oc1ccc(O)c2c1[C@@H](O)[C@H]1O[C@H]1C21Oc2cccc3cccc(c23)O1 | 250 (≈ 714 µM) | 200 (≈ 571 µM) | > 10 | > 10 | 200 (≈ 571 µM) | > 10 | 250 (≈ 714 µM) | > 10 | 100 (≈ 285 µM) | > 10 | 76.7 (≈ 219 µM) | 250 (≈ 714 µM)
4 | O[C@@H]1C=C[C@H](O)[C@@]23O[C@@]12C1(Oc2cccc4cccc(c24)O1)[C@@H]1O[C@@H]1[C@@H]3O | > 250 | > 250 | > 10 | > 10 | > 250 | > 10 | > 250 | > 10 | > 250 | > 10 | > 200 | > 250
5 | O=C1C[C@@H](O)[C@H](O)[C@@]23O[C@@]12C1(Oc2cccc4cccc(c24)O1)[C@@H]1O[C@@H]1[C@@H]3O | 75 (≈ 195 µM) | 75 (≈ 195 µM) | 3.3 | 3.2 | 75 (≈ 195 µM) | 3.3 | 75 (≈ 195 µM) | 5.8 | 75 (≈ 195 µM) | 1.7 | > 200 | 75 (≈ 195 µM)
6 | O=C1C=C[C@H](O)[C@@]23O[C@@]12C1(Oc2cccc4cccc(c24)O1)[C@H](O)[C@@H](O)[C@@H]3O | 200 (≈ 520 µM) | 150 (≈ 390 µM) | > 10 | > 10 | 150 (≈ 390 µM) | > 10 | 200 (≈ 520 µM) | > 10 | 200 (≈ 520 µM) | > 10 | > 200 | 200 (≈ 520 µM)
7 | O[C@@H]1[C@@H](O)C2(Oc3cccc4cccc(c34)O2)[C@@]23O[C@@]2([C@@H](O)CC[C@H]3O)[C@H]1O | > 250 | > 250 | > 10 | > 10 | > 250 | > 10 | > 250 | > 10 | > 250 | > 10 | > 200 | > 250
8 | O=C1C=C[C@H](O)[C@@]23O[C@@]12C1(Oc2cccc4cccc(c24)O1)[C@@H]1O[C@@H]1[C@@H]3O | 50 (≈ 136 µM) | 50 (≈ 136 µM) | 5.1 | 8.8 | 50 (≈ 136 µM) | > 10 | 50 (≈ 136 µM) | > 10 | 50 (≈ 136 µM) | > 10 | 105 (≈ 287 µM) | 50 (≈ 136 µM)
9 | O=C1CCC2(Oc3cccc4cccc(c34)O2)c2c(Cl)ccc(O)c21 | > 250 | > 250 | > 10 | > 10 | > 250 | > 10 | > 250 | > 10 | > 250 | > 10 | > 200 | > 250
10 | O=C1C[C@H](O)[C@H](O)[C@@]23O[C@@]12C1(Oc2cccc4cccc(c24)O1)[C@@H]1O[C@@H]1[C@@H]3O | > 250 | > 250 | > 10 | > 10 | > 250 | > 10 | > 250 | > 10 | > 250 | > 10 | > 200 | > 250
